Each structure is given as a SMILES string. pIC50, pKd: −log10 of the molar value. The source made the active and inactive calls. The calls are words filed in the database; no cut-off is given here.

Series [1] has as its target Heme. Put plainly: Binding affinity to heme by optical difference spectroscopy. Summed up: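 Heme in 100 mM acetate buffer pH 5.2 at 25 ± 1°C, 1-cm quartz cell, was titrated with successive additions of compound (5 to 40 μM). Soret and difference spectra were recorded after each addition. KD came from a double-reciprocal plot of 1/ΔA362 against 1/[ligand]; mean ± SEM.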

In series [2] the target is Plasmodium yoelii. Kind of series: Inhibition of hemozoin formation after 48 hrs in multi drug-resistant Plasmodium yoelii.
In series [3] the test system is Plasmodium falciparum. Put plainly: Antiplasmodial activity after 48 hrs against chloroquine-sensitive Plasmodium falciparum NF54 by [3H]hypoxanthine uptake. The class given is functional, organism-based. The procedure, abridged: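 Ring-stage cultures were synchronized with 5% d-sorbitol. At 0.5 to 1% parasitemia they were grown in multiwell plates (200 μl/well) across a range of concentrations, with chloroquine as positive control. After 48 h, [3H]hypoxanthine (0.7 μCi/well) was added and culture continued 48 h. Parasites were washed in PBS, dissolved in 3 N NaOH (37°C, 6 h) and counted by β-counter. IC50 reported as mean ± SEM.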

The target of series [4] is T1, Histidine-rich protein PFHRP-II (Plasmodium falciparum, UniProt P05227).
T1 sequence (P05227 whole entry): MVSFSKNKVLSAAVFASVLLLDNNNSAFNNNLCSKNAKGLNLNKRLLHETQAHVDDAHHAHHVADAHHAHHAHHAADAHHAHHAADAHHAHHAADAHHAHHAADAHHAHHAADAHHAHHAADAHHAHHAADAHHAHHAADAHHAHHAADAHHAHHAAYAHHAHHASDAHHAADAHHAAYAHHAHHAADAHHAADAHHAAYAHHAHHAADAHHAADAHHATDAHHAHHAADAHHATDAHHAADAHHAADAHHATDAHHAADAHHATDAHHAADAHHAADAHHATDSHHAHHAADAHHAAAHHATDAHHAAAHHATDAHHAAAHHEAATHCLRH
Kind of series: Inhibition of hemozoin formation after 48 hrs in chloroquine-sensitive Plasmodium falciparum NF54. The class given is functional. The procedure, abridged: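 P. falciparum NF54 culture (5% parasitemia) was ring-synchronized with 5% d-sorbitol, then exposed to graded drug concentrations for 48 h. Parasites were freed with saponin, sonicated and washed with 2% SDS. The pellet was digested overnight at 37°C with proteinase K (2 μg/ml) in Tris/SDS/CaCl2 and treated with 6 M urea for 3 h. After further SDS washes, hemozoin was dissolved in 20 mM NaOH/2% SDS and read at 400 nm.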

Series [5] relates to Plasmodium yoelii. Put plainly: Antiplasmodial activity as decreased mitochondrial transmembrane potential after 1 hrs against multi drug-resistant Plasmodium yoelii trophozoite infected Swiss mice (Mus musculus) erythrocytes at 10 uM by JC1 uptake. It counts as functional, organism-based.
For series [6], the system named is Plasmodium falciparum. Kind of series: Induction of oxidative stress as decreased glutathione after 48 hrs in chloroquine-sensitive Plasmodium falciparum NF54 by TCA assay. The class given is functional, organism-based. Summed up: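 Parasites at 4% parasitemia were treated 48 h, then isolated and sonicated in 20 mM ice-cold EDTA. The lysate was deproteinized with equal-volume 10% TCA, and the supernatant mixed with 0.8 M Tris-HCl pH 9 containing 20 mM DTNB. A412 was read against a GSH standard and expressed as % of control.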

The test system of series [7] is Plasmodium yoelii. Kind of series: Antiplasmodial activity as reduced parasitaemia at day 4 against multi drug-resistant Plasmodium yoelii infected BALB/c mice (Mus musculus) at 10 mg/kg intraperitoneal dose 6 hrs post infection and daily for 3 days by Giemsa stain. It counts as functional. Set-up: scale not given: the % may be the effect or the level left. The procedure, abridged: (§1)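 BALB/c mice (22 ± 2 g), five per group, infected intraperitoneally on day 0 with 10^5 parasitized RBC of P. yoelii resistant to chloroquine, mefloquine and halofantrine. Dosing was intraperitoneal in groundnut oil (0.2 ml), starting 6 h after inoculation and given once daily on days 0–3. Parasitemia was read on Giemsa thin smears on day 4. Group means gave % suppression [(C−T)/C]×100 against vehicle controls; α-β-arteether served as the positive control.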

Series [8] concerns Plasmodium falciparum. Put plainly: Induction of oxidative stress as increased H2O2 formation after 48 hrs in chloroquine-sensitive Plasmodium falciparum NF54 by spectrofluorimetry. The class given is functional, organism-based. Summed up:
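Parasites at 4% parasitemia were treated 48 h, then loaded 30 min with 10 μM 2′,7′-dichlorofluorescein diacetate. They were isolated and lysed by mild sonication at 4°C. Dichlorofluorescein fluorescence was read at ex 502/em 523 nm and expressed as intensity/mg lysate protein.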

In series [9] the test system is Plasmodium falciparum. Kind of series: Induction of oxidative stress as increased hydroxyl radical formation after 48 hrs in chloroquine-sensitive Plasmodium falciparum NF54 by fast blue BB assay. It counts as functional, organism-based. Summed up:
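Ring/early-trophozoite culture (2% parasitemia) was grown 48 h with compound plus 20 μl of 25% DMSO as ·OH trap, re-dosed at each daily medium change; a parasite-only control had neither. Isolated parasites were lysed in water, and methanesulfinic acid from the DMSO–·OH reaction was extracted for quantitation.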

Series [10] concerns Plasmodium falciparum. Kind of series: Induction of oxidative stress as lipid peroxide formation after 48 hrs in chloroquine-sensitive Plasmodium falciparum NF54. The class given is functional, organism-based. The procedure, abridged:
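Ring-synchronized culture (4% parasitemia) was treated 48 h, and parasites were isolated and lysed in PBS. Lysate was heated with TCA–thiobarbituric acid in 1 N HCl at 100°C for 15 min, cooled and centrifuged. A535 of the supernatant was read against a tetraethoxypropane standard, expressed as nmol/mg lysate protein.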

The target in series [11] is T2, Histidine-rich protein PFHRP-II (Plasmodium falciparum) (UniProt P05227).
T2 sequence (whole entry): T1 sequence (P05227 whole entry)
Kind of series: Inhibition of hemozoin formation after 48 hrs against chloroquine-sensitive Plasmodium falciparum NF54 at 10 to 100 uM by spectrophotometry. It counts as functional. The procedure, abridged:
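Ring-synchronized culture (5% parasitemia, sorbitol) was treated 48 h across a concentration range. Parasites were saponin-isolated and sonicated, and the pellet washed in 2% SDS. It was digested with proteinase K (2 μg/ml, 37°C overnight), treated with 6 M urea for 3 h, and washed in SDS. Hemozoin was dissolved in 20 mM NaOH/2% SDS and read at 400 nm.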

The subject of series [12] is Plasmodium yoelii. Put plainly: Antiplasmodial activity as reduced parasitaemia at day 4 against multi drug-resistant Plasmodium yoelii infected BALB/c mice (Mus musculus) at 25 mg/kg intraperitoneal dose 6 hrs post infection and daily for 3 days by Giemsa stain. Also noted: scale not given: the % may be the effect or the level left. It counts as functional. Summed up:
as §1

The test system of series [13] is Plasmodium yoelii. Kind of series: Antiplasmodial activity as reduced parasitaemia at day 4 against multi drug-resistant Plasmodium yoelii infected BALB/c mice (Mus musculus) at 50 mg/kg intraperitoneal dose 6 hrs post infection and daily for 3 days by Giemsa stain. The class given is functional. Set-up: scale not given: the % may be the effect or the level left. Summed up: as §1

The test system of series [14] is Plasmodium falciparum. Put plainly: Antiplasmodial activity as parasite growth after 24 hrs against chloroquine-sensitive Plasmodium falciparum NF54 infected human B+ erythrocytes at <40 uM 24 hrs preinfection by [3H]hypoxanthine uptake. It counts as functional, organism-based. Summed up: (§2)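 Uninfected human B+ RBC at 5% hematocrit were preincubated 24 h in CRPMI with compound up to 40 μM; DMSO served as control. Cells were washed three times, then inoculated with trophozoite-rich parasitized RBC (4 to 5% parasitemia). After one intraerythrocytic cycle, [3H]hypoxanthine (0.7 μCi/well) was added for 24 h. Cells were filter-harvested and counted (cpm), n = 6.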

Series [15] deals with MCF7. Kind of series: Cytotoxicity against human MCF7 cells assessed as cell viability at 10 to 1000 uM after 24 hrs by MTT assay. The class given is cell-based. Conditions: mcf7, 24 h. A general note: Tetrazolium assays rely on reduction of a dye to a coloured formazan, in cell work by metabolically active cells.
The subject of series [16] is Plasmodium falciparum. Put plainly: Antiplasmodial activity after 48 hrs against chloroquine-sensitive Plasmodium falciparum NF54 by [3H]hypoxanthine uptake in presence of PBN. It counts as functional, organism-based. Summed up: (§3)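 Cultures at 4% parasitemia received test compound at 40 μM for 48 h, plus the ·OH scavenger PBN (40 mM) or mannitol (10 mM). Growth was read as [3H]hypoxanthine incorporation, β-counting, n = 6, mean ± SEM.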

Series [17] deals with Plasmodium falciparum. Put plainly: Antiplasmodial activity as increased heme accumulation after 48 hrs against chloroquine-sensitive Plasmodium falciparum NF54 at 10-100 uM by spectrophotometry. The class given is functional, organism-based. The procedure, abridged:
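Cultures were exposed to a range of concentrations for 48 h, then pelleted and washed in PBS. Each pellet was solubilized in 1 ml concentrated formic acid. Heme was read at 398 nm (ε = 1.56 × 10^5 M−1 cm−1) and expressed as nmol/mg cell protein.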

In series [18] the test system is Plasmodium falciparum. Put plainly: Antiplasmodial activity after 48 hrs against chloroquine-sensitive Plasmodium falciparum NF54 by [3H]hypoxanthine uptake in presence of mannitol. It counts as functional, organism-based. The procedure, abridged:
as §3

For series [19], the system named is Plasmodium falciparum. Kind of series: Antiplasmodial activity as parasite invasion after 24 hrs against chloroquine-sensitive Plasmodium falciparum NF54 infected human B+ erythrocytes at <40 uM 24 hrs preinfection by [3H]hypoxanthine uptake. The class given is functional, organism-based. The procedure, abridged: as §2
Series [20] has as its system MCF7. Kind of series: Cytotoxicity against human MCF7 cells assessed as cell viability after 24 hrs by MTT assay. The class given is cell-based. As to conditions: MCF7, 24 h.
The nature of series [21]: Selectivity index ratio of IC50 for human MCF7 cells to IC50 for chloroquine-sensitive Plasmodium falciparum NF54. It counts as functional. The procedure, abridged: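 Selectivity index = MCF-7 MTT IC50 divided by P. falciparum NF-54 [3H]hypoxanthine-uptake IC50.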
Series [22] relates to Plasmodium yoelii. Kind of series: Antiplasmodial activity as reduced parasitaemia at day 4 against multi drug-resistant Plasmodium yoelii infected BALB/c mice (Mus musculus) at 100 mg/kg intraperitoneal dose 6 hrs post infection and daily for 3 days by Giemsa stain. Also noted: scale not given: the % may be the effect or the level left. It counts as functional. The procedure, abridged: as §1

As a reminder, the pKd is −log10 of the Kd, conventionally taken in molar units. By pIC50 is commonly meant the negative decadic logarithm of the IC50, by convention in mol/L. Take `COc1ccc(C(Sc2nc3ccccc3s2)c2cccnc2)cc1` (stereo not drawn): the pKd in [1] was 4.85. Also, the negative logarithm of the IC50 (pIC50) in series [2] was 4.40; in series [3] it was 4.92; in series [4] it was 4.46.

Take `COc1ccc(C(Sc2ccc(C)cc2)c2ccccn2)cc1` (stereo not drawn): the negative logarithm of the IC50 (pIC50) in series [3] is 4.70.

In the case of `CCCCCC[C@H]1C(=O)O[C@H](C)[C@H](NC(=O)c2cccc(NC=O)c2O)C(=O)O[C@@H](C)[C@@H]1OC(=O)CC(C)C`, the result in series [5] was Active.

With `COc1ccc(C(Sc2ccc3ccccc3c2)c2cccnc2)cc1` (stereo not drawn), the Activity entry in [6] is “Dose-dependent effect”; in series [7] it was 40%; in [8], “Dose-dependent effect”; in series [9], “Dose-dependent effect”; in series [10], “Dose-dependent effect”; in [11] it was “Dose-dependent effect”. Moreover, the Activity is reported as 65% in [12], 85% in [13] and “Non-toxic” in series [15]. In addition, the outcome in series [5] and in series [17] was Active. Also, the outcome in series [14], in [16], in [18] and in series [19] was inactive. In addition, the results for the negative-log IC50 (pIC50) in series [3] and in series [20] were 5.40 and 3.19, respectively.

With `COc1ccc(C(Sc2ccc(C)cc2)c2cccnc2)cc1` (stereo not drawn), the pKd in [1] is 4.92. The pIC50 in series [2] is 4.70; in series [3] it was 4.70; in series [4] it was 4.40.

Take `COc1ccc(C(Sc2ccccc2C)c2cccnc2)cc1` (stereo not drawn): the Activity entry is “Dose-dependent effect” in series [6]; “Dose-dependent effect” in series [8]; “Dose-dependent effect” in [9]; “Dose-dependent effect” in series [10]; “Dose-dependent effect” in series [11]; 30% in series [12]. The Activity in [13] is reported as 50%; in series [15], “Non-toxic”; in series [22], 80%. Besides, in [1], the negative logarithm of the Kd (pKd) was 4.59. Moreover, the “Ratio IC50” value in series [21] is listed as 125. The result in [14] was inactive. Besides, the pIC50 in series [2] was 4.59; in series [3], 5.10; in series [4] it was 4.80; in [20], 3.00. Also, the result in series [17] was Active.

Consider `COc1ccc(C(Sc2ccc(Cl)cc2)c2cccnc2)cc1` (stereo not drawn), for which the pIC50 in series [2] was 4.40; in series [3], 4.92; in [4] it was 4.40.

In the case of `COc1ccc(C(Sc2ccccc2)c2cccnc2)cc1` (stereo not drawn), the Activity entry in [6] is “Dose-dependent effect”; in [7] it was 20%; in series [8] it was “Dose-dependent effect”; in series [9], “Dose-dependent effect”; in [10], “Dose-dependent effect”; in series [11] it was “Dose-dependent effect”. The Activity in [12] is on record as 30%; in [13] it was 60%; in series [15], “Non-toxic”. Moreover, the negative logarithm of the Kd (pKd) in [1] was 4.70. Besides, the “Ratio IC50” value in [21] came to 200. Also, the pIC50 in series [2] was 4.74; in [3], 5.30; in series [4] it was 4.96; in [20] it was 3.00. The “%max” value in series [17] is “Active”.

Source of the values: ChEMBL document CHEMBL1153556, “Antiplasmodial activity of [(aryl)arylsulfanylmethyl]Pyridine” (Antimicrob Agents Chemother, 2008).
